Tests used:
[1] = Cytotoxicity against human PANC1 cells under hypoxic condition […] by crystal violet method; type: functional, cell-based; settings: PANC-1
Outline: (§1)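 HCT-8 or PANC-1 cells seeded at 2 × 10^4 per well in duplicate plates and preincubated 24 h to adhere. Serially diluted samples added, then cultures held 2 d either normoxic (5% CO2) or hypoxic (1% O2, modular chamber with oxygen indicator). Viability read by crystal violet staining under normoxic conditions.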

HCT-8 = experiment: Selectivity index, ratio of IC50 for human HCT8 cells under normoxic condition to IC50 for human HCT8 cells under hypoxic condition; type: functional
PANC-1 = experiment: Selectivity index, ratio of IC50 for human PANC1 cells under normoxic condition to IC50 for human PANC1 cells under hypoxic condition; type: functional
[2] = Cytotoxicity against human HCT8 cells under hypoxic condition […] by crystal violet method; type: functional, cell-based; settings: HCT-8; outline: as §1
[3] = Cytotoxicity against human PANC1 cells under normoxic condition after 2 days by crystal violet method; settings: PANC-1, 2 d
[4] = Cytotoxicity against human HCT8 cells under normoxic condition after 2 days by crystal violet method; settings: HCT-8, 2 d

Row | Structure (SMILES) | IC50 [1] [µM] | Ratio IC50 (HCT-8) | Ratio IC50 (PANC-1) | IC50 [2] [µM] | IC50 [3] [µM] | IC50 [4] [µM]
1 | CC(C)CCCCCCCCCCC[C@@H](C)[C@@H]1OC(=O)[C@@H]([C@@H](O)C(N)=O)NC(=O)CN(C)C(=O)CCC(C)NC(=O)[C@H]1C (stereo not given in full) | 75.4 | 4.3 | 0.26 | 6.5 | 19.3 | 27.7
2 | C=C1/C=C/C(=O)N(C)CC(=O)N[C@H]([C@@H](O)C(N)=O)C(=O)O[C@@H]([C@H](C)CCCCCCCCCCCC(C)C)[C@H](C)C(=O)N1 | 0.37 | 12.8 | 6.3 | 0.3 | 2.3 | 3.9
3 | C=C1/C=C/C(=O)N(C)CC(=O)N[C@H]([C@@H](O)C(N)=O)C(=O)O[C@@H]([C@H](C)CCCCCCCCCCCCCC(C)C)[C@H](C)C(=O)N1 | 4.7 | 5.2 | 3.8 | 1.8 | 17.9 | 9.4
4 | CC(C)CCCCCCCCCCC[C@@H](C)[C@H](O)[C@H](C)C(=O)NC(C)CCC(=O)N(C)CC(=O)N[C@@H](C(=O)O)[C@@H](O)C(N)=O (stereo not given in full) | > 80 | 0.54 | – | 63.4 | 27.4 | 33.9
5 | C=C1/C=C/C(=O)N(C)CC(=O)NC(C(O)C(N)=O)C(=O)OC(C(C)CCCCCCCCCCCCC(C)C)C(C)C(=O)N1 (stereo not given) | 0.71 | 10 | 4.3 | 0.21 | 3.1 | 2.1
6 | COc1cccc2c1C(=O)c1c(O)c3c(c(O)c1C2=O)C[C@@](O)(C(=O)CO)C[C@@H]3O[C@H]1C[C@H](N)[C@H](O)[C@H](C)O1 [DOXORUBICIN] | 5.4 | 0.12 | 0.21 | 19.6 | 1.1 | 2.4
